≈ marks a conversion by molar mass, not a printed value.
Columns and labels:
Type in all cases: functional
[1] = tested on: Escherichia coli; assay: Antimicrobial activity against Escherichia coli at 100 ug/ml by agar plate diffusion technique; conditions: read-out: IZ
Summary of the method: (§1)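 Agar plate diffusion against E. coli, P. aeruginosa, S. aureus and B. subtilis, with compounds at 25, 50 and 100 µg/mL. Streptomycin as standard.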

[2] = tested on: Staphylococcus aureus; assay: Antimicrobial activity against Staphylococcus aureus at 100 ug/ml by agar plate diffusion technique; conditions: read-out: IZ; summary of the method: as §1
[3] = tested on: Candida albicans; assay: Antimicrobial activity against Candida albicans at 100 ug/ml by paper disc method; conditions: read-out: IZ
Summary of the method: (§2)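 Paper disc method against A. niger and C. albicans, with compounds at 25, 50 and 100 µg/mL. Amphotericin-B as standard.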

[4] = Antioxidant activity assessed as inhibition of lipid peroxidation using egg lecithin liposomes incubated for 1 hr
Summary of the method: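 Egg lecithin (3 mg/mL, phosphate buffer pH 7.4) sonicated 10 min to form liposomes. Sample or ascorbic acid (12.5–100 µg/mL) added. Peroxidation induced with FeCl3 and L-ascorbic acid, 1 h at 37 °C. Stopped with HCl/TCA/TBA/BHA, boiled 15 min, centrifuged, supernatant read at 532 nm. Triplicate. % inhibition vs control. IC50 derived.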

[5] = Antioxidant activity assessed as nitric oxide radical scavenging activity after 150 mins
Summary of the method: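 10 mM sodium nitroprusside (4 mL), PBS pH 7.4 (1 mL) and sample or ascorbic acid in DMSO (1 mL, 12.5–100 µg/mL), incubated 150 min at 25 °C. Nitrite detected with sulphanilic acid (5 min) then naphthylethylenediamine (30 min, diffused light). Read at […]. Triplicate. % inhibition = [1 − (Vt/Vc)] × 100. IC50 derived from it.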

[6] = tested on: Metaphire posthuma; assay: Anthelmintic activity against Pheretima posthuma assessed as time taken for complete parasite paralysis at 0.5% w/v
Summary of the method: (§3)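 Earthworms (Pheretima posthuma) exposed to test solutions at 0.1, 0.2 and 0.5% w/v; time in minutes to complete paralysis (worms motionless) recorded. Albendazole as standard. Mean of three determinations ± S.D.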

[7] = Antiinflammatory activity assessed as inhibition of albumin denaturation at 100 ug/ml by UV-visible spectrophotometry
Summary of the method: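 Compounds dissolved in minimal DMF, diluted in PBS pH 7.4 (final DMF <2.5%). 1 mL test solution (100 µg/mL) plus 1 mL 1% albumin in PBS, 15 min at 27 ± 1 °C, then heated 10 min at 60 ± 1 °C. After cooling, turbidity read at 660 nm. % inhibition = [(Vt/Vc) − 1] × 100 against a no-drug control. Triplicate, averaged. Diclofenac standard.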

[8] = tested on: Staphylococcus aureus; assay: Antimicrobial activity against Staphylococcus aureus at 50 ug/ml by agar plate diffusion technique; conditions: read-out: IZ; summary of the method: as §1
[9] = tested on: Escherichia coli; assay: Antimicrobial activity against Escherichia coli at 50 ug/ml by agar plate diffusion technique; conditions: read-out: IZ; summary of the method: as §1
[10] = tested on: Metaphire posthuma; assay: Anthelmintic activity against Pheretima posthuma assessed as time taken for parasite death at 0.1% w/v
Summary of the method: (§4)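 Earthworms (Pheretima posthuma, spelled Perituma posthuma in text) exposed to test compounds at 0.1, 0.2 and 0.5% w/v. Albendazole served as standard, with an untreated control. Paralysis was recorded as the time until worms became motionless, then time to death was recorded, in minutes. Each value is the mean of three determinations with S.D.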

[11] = Antioxidant activity assessed as hydrogen peroxide scavenging activity after 10 mins
Summary of the method: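 H2O2 (20 mM) in PBS pH 7.4. 1 mL of sample or ascorbic acid in methanol (12.5–100 µg/mL) added to 2 mL H2O2 solution. A230 read after 10 min. % inhibition = [1 − (Vt/Vc)] × 100. Triplicate, averaged. IC50 derived from % inhibition across concentrations.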

[12] = tested on: Bacillus subtilis; assay: Antimicrobial activity against Bacillus subtilis at 50 ug/ml by agar plate diffusion technique; conditions: read-out: IZ; summary of the method: as §1
[13] = tested on: Staphylococcus aureus; assay: Antimicrobial activity against Staphylococcus aureus at 25 ug/ml by agar plate diffusion technique; conditions: read-out: IZ; summary of the method: as §1
[14] = Antioxidant activity assessed as potassium ferricyanide ion reducing power after 20 mins
Summary of the method: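 Oyaizu method. Samples or ascorbic acid in DMF (12.5–100 µg/mL) mixed with 0.2 M phosphate buffer pH 6.6 and 1% potassium ferricyanide, 20 min at 50 °C. 10% TCA added, centrifuged. Supernatant mixed with water and 0.1% FeCl3, read at 700 nm. % = [(Vt/Vc) − 1] × 100. IC50 derived.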

[15] = tested on: Aspergillus niger; assay: Antimicrobial activity against Aspergillus niger at 25 ug/ml by paper disc method; conditions: read-out: IZ; summary of the method: as §2
[16] = tested on: Aspergillus niger; assay: Antimicrobial activity against Aspergillus niger at 100 ug/ml by paper disc method; conditions: read-out: IZ; summary of the method: as §2
[17] = tested on: Metaphire posthuma; assay: Anthelmintic activity against Pheretima posthuma assessed as time taken for complete parasite paralysis at 0.2% w/v; summary of the method: as §3
[18] = tested on: Bacillus subtilis; assay: Antimicrobial activity against Bacillus subtilis at 100 ug/ml by agar plate diffusion technique; conditions: read-out: IZ; summary of the method: as §1
[19] = tested on: Candida albicans; assay: Antimicrobial activity against Candida albicans at 50 ug/ml by paper disc method; conditions: read-out: IZ; summary of the method: as §2
[20] = tested on: Escherichia coli; assay: Antimicrobial activity against Escherichia coli at 25 ug/ml by agar plate diffusion technique; conditions: read-out: IZ; summary of the method: as §1
[21] = tested on: Pseudomonas aeruginosa; assay: Antimicrobial activity against Pseudomonas aeruginosa at 25 ug/ml by agar plate diffusion technique; conditions: read-out: IZ; summary of the method: as §1
[22] = tested on: Pseudomonas aeruginosa; assay: Antimicrobial activity against Pseudomonas aeruginosa at 100 ug/ml by agar plate diffusion technique; conditions: read-out: IZ; summary of the method: as §1
[23] = tested on: Candida albicans; assay: Antimicrobial activity against Candida albicans at 25 ug/ml by paper disc method; conditions: read-out: IZ; summary of the method: as §2
[24] = tested on: Bacillus subtilis; assay: Antimicrobial activity against Bacillus subtilis at 25 ug/ml by agar plate diffusion technique; conditions: read-out: IZ; summary of the method: as §1
[25] = tested on: Metaphire posthuma; assay: Anthelmintic activity against Pheretima posthuma assessed as time taken for parasite death at 0.5% w/v; summary of the method: as §4
[26] = tested on: Metaphire posthuma; assay: Anthelmintic activity against Pheretima posthuma assessed as time taken for complete parasite paralysis at 0.1% w/v; summary of the method: as §3
[27] = tested on: Metaphire posthuma; assay: Anthelmintic activity against Pheretima posthuma assessed as time taken for parasite death at 0.2% w/v; summary of the method: as §4
[28] = tested on: Aspergillus niger; assay: Antimicrobial activity against Aspergillus niger at 50 ug/ml by paper disc method; conditions: read-out: IZ; summary of the method: as §2
[29] = tested on: Pseudomonas aeruginosa; assay: Antimicrobial activity against Pseudomonas aeruginosa at 50 ug/ml by agar plate diffusion technique; conditions: read-out: IZ; summary of the method: as §1

SMILES | zone of inhibition at 100 µg/mL [1] [mm] | zone of inhibition at 100 µg/mL [2] [mm] | zone of inhibition at 100 µg/mL [3] [mm] | IC50 [4] [µg/mL] | IC50 [5] [µg/mL] | Time [6] [min] | inhibition [7] [%] | zone of inhibition at 50 µg/mL [8] [mm] | zone of inhibition at 50 µg/mL [9] [mm] | Time [10] [min] | IC50 [11] [µg/mL] | zone of inhibition at 50 µg/mL [12] [mm] | zone of inhibition at 25 µg/mL [13] [mm] | IC50 [14] [µg/mL] | zone of inhibition at 25 µg/mL [15] [mm] | zone of inhibition at 100 µg/mL [16] [mm] | Time [17] [min] | zone of inhibition at 100 µg/mL [18] [mm] | zone of inhibition at 50 µg/mL [19] [mm] | zone of inhibition at 25 µg/mL [20] [mm] | other results
CSc1nc(-c2ccccc2F)c(C#N)c(=O)n1C | 14.2 | 20.9 | 16 | 58 (≈ 211 µM) | 78 (≈ 283 µM) | 55.17 | 69.3 | 15.3 | 13.8 | 90.4 | 63 (≈ 229 µM) | 20.2 | 12.2 | 61 (≈ 222 µM) | 12.7 | 22.7 | 71.4 | 29.4 | 12.1 | 10.9 | zone of inhibition at 25 µg/mL [21]: 9.17 mm; zone of inhibition at 100 µg/mL [22]: 11.8 mm; zone of inhibition at 25 µg/mL [23]: 10.8 mm; zone of inhibition at 25 µg/mL [24]: 16.9 mm; Time [25]: 69.54 min; Time [26]: 72.34 min; Time [27]: 85.73 min; zone of inhibition at 50 µg/mL [28]: 14.9 mm; zone of inhibition at 50 µg/mL [29]: 10.4 mm
Cn1c(NN)nc(-c2ccccc2O)c(C#N)c1=O | 11.2 | 17.7 | 17.7 | 34 (≈ 132 µM) | 46 (≈ 179 µM) | 30.13 | 34.4 | 12.2 | 9.58 | 50.13 | 30 (≈ 117 µM) | 13.8 | 10.6 | 38 (≈ 148 µM) | 8.24 | 16.5 | 33.85 | 22.2 | 12.5 | 8.39 | zone of inhibition at 25 µg/mL [21]: 7.27 mm; zone of inhibition at 100 µg/mL [22]: 13 mm; zone of inhibition at 25 µg/mL [23]: 9.62 mm; zone of inhibition at 25 µg/mL [24]: 9.81 mm; Time [25]: 44.1 min; Time [26]: 35.42 min; Time [27]: 37.1 min; zone of inhibition at 50 µg/mL [28]: 10.6 mm; zone of inhibition at 50 µg/mL [29]: 9.17 mm
COc1cccc(-c2nc(NN)n(C)c(=O)c2C#N)c1OC | 8.12 | 15.8 | 17.9 | 37 (≈ 123 µM) | 54 (≈ 179 µM) | 51.42 | 24.6 | 11.2 | 7.16 | 71.45 | 36 (≈ 119 µM) | 12.2 | 8.72 | 44 (≈ 146 µM) | 8.38 | 16.7 | 55.57 | 16.7 | 11 | 7.38 | zone of inhibition at 25 µg/mL [21]: 6.15 mm; zone of inhibition at 100 µg/mL [22]: 9.15 mm; zone of inhibition at 25 µg/mL [23]: 10.1 mm; zone of inhibition at 25 µg/mL [24]: 9.9 mm; Time [25]: 67.22 min; Time [26]: 55.23 min; Time [27]: 70.25 min; zone of inhibition at 50 µg/mL [28]: 10.3 mm; zone of inhibition at 50 µg/mL [29]: 8.12 mm
CCOC(=O)c1cnn(-c2nc(-c3ccccc3F)c(C#N)c(=O)n2C)c1N | 27.5 | 26.7 | 21.2 | 94 (≈ 246 µM) | 87 (≈ 228 µM) | 48.38 | 48.9 | 20.8 | 22.3 | 88.45 | 86 (≈ 225 µM) | 19.3 | 15.8 | 69 (≈ 180 µM) | 11.9 | 21.2 | 68.48 | 28 | 15.2 | 15.1 | zone of inhibition at 25 µg/mL [21]: 12.7 mm; zone of inhibition at 100 µg/mL [22]: 26.2 mm; zone of inhibition at 25 µg/mL [23]: 12 mm; zone of inhibition at 25 µg/mL [24]: 14.8 mm; Time [25]: 60.77 min; Time [26]: 70.67 min; Time [27]: 80.74 min; zone of inhibition at 50 µg/mL [28]: 14.1 mm; zone of inhibition at 50 µg/mL [29]: 16.1 mm
